The list is not random: actives were taken first. Their share in the collection is about 4.1%.
hERG protect = shields human hERG channel from block by proarrhythmic agents; CHO-hERG, FluxOR thallium flux, dofetilide IC70 present; activation (rescue from dofetilide block), less the hit threshold, % at 10 µM; AID 1511; 310,000 compounds, 0.51% hits; Q12809;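 active = activation above the mean of controls blocked by dofetilide plus 5 SD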;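 also: thallium influx through hERG after potassium depolarization seen as dye fluorescence rise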
Target sequence (Q12809 whole entry, looked up): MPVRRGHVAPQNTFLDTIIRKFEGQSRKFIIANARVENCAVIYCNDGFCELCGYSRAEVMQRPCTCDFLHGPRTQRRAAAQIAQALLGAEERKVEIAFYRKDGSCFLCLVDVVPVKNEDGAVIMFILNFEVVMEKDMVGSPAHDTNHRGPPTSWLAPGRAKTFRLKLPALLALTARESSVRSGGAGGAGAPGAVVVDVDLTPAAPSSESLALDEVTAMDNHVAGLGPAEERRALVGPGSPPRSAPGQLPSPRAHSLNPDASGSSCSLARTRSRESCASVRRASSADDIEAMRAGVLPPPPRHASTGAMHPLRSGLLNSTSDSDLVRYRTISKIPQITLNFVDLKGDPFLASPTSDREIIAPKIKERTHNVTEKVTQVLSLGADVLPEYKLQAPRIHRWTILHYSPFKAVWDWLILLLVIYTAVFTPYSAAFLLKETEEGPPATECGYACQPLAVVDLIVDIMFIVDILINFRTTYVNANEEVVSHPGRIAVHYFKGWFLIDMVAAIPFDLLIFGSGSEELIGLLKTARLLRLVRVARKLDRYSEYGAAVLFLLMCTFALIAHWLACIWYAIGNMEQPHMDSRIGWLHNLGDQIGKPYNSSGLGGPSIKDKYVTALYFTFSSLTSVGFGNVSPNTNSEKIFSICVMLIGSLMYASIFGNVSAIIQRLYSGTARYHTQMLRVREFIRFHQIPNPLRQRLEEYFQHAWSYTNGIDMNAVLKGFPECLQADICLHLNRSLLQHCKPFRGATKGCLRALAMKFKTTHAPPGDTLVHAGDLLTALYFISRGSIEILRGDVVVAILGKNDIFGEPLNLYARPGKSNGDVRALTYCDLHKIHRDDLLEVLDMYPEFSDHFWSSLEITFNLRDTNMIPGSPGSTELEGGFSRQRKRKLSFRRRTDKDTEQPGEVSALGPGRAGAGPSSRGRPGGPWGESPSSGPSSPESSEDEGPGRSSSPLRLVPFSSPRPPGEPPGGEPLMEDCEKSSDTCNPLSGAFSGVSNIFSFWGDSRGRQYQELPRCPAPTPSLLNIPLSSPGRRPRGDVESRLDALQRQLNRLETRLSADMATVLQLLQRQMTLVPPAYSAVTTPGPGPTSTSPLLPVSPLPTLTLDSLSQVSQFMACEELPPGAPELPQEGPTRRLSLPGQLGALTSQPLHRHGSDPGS
KCNQ1 block = blocks the human KCNQ1 potassium channel; B-score at 10 µM; P51787; 310,000 compounds, 1.3% hits; CHO-K1 KCNQ1, FluxOR thallium flux fluorescence; stronger effect = higher value;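 active = compounds whose thallium flux B-score, printed positive for inhibition, exceeds three library SD while starting fluorescence stays within three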;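 also: channel opened by potassium depolarization with thallium stimulus after 20 min compound exposure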
Cl transport mod = KCC2 (human) Cl- transport modulation; Q9H2X9; KCC2 cells, thallium flux FluoZin-2 fluorescence; 190,000 compounds, 2.2% hits; B-score of Tl+ flux slope (higher = more flux/activation; lower = inhibition) at 10 µM;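 active = thallium flux slope and its plate-corrected score both differing from the plate sample mean at a set confidence after two filtering rounds, in either direction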;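 also: slope of fluorescence scaled to starting intensity during 10 to 20 s after thallium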
KCNK9 block = inhibitors of human KCNK9 two-pore domain potassium channel; Q9NPC2; B-score at 10 µM; AID 488922; 310,000 compounds, 1.2% hits; HEK293 KCNK9, FluxOR thallium flux fluorescence; stronger effect = lower value;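 active = ratio B-score over 3 SD below the library mean, with starting fluorescence within 5 SD of its mean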;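 also: negative B-score means less thallium flux so channel inhibition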
KCNK3 inh = human KCNK3 channel inhibition, primary screen; O14649; CHO-KCNK3 thallium flux, FluxOR fluorescence; stronger effect = lower value; B-score at 10 µM; 340,000 compounds, 0.84% hits;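 active = B-score under library mean minus 4 SD, starting fluorescence ratio at most library mean plus 5 SD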;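 also: more negative B-score means stronger inhibition of thallium flux through KCNK3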
KCNQ1 pot = potentiates or activates the human KCNQ1 potassium channel | AID 2648 | B-score at 10 µM | CHO-K1 KCNQ1, thallium flux FluxOR fluorescence; stronger effect = higher value | P51787 | 310,000 compounds, 0.35% hits;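 active = fluorescence ratio B-score, a plate-corrected score, at least three library SD, with initial intensity B-score within 5 SD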
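Assay system: CHO-K1 cells stably expressing KCNQ1; Medium: assay buffer with matched DMSO; Also added: K+/Tl+ depolarizing stimulus; Dosing: single dose; Timing: dye 90 min, compound 20 min, room temperature; Measured by: kinetic FluxOR thallium fluorescence, 10-s 1-Hz baseline, 110-s post-stimulus read; Read-out: peak-minus-minimum fluorescence over initial fluorescence, negative-control normalized, B-scored.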
KCNQ1 block val = human KCNQ1 channel inhibition, validation assay | inhibition, % at 10 µM | shares compounds with KCNQ1 block | 1,600 compounds, 93% hits | KCNQ1 cell line, FluxOR thallium flux fluorescence;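 active = primary screen active, with duplicate mean exceeding buffer control mean plus 3 SD of buffer wells, cut at about 28% in these data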;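 also: 0% = buffer control ratio and 100% = XE991 inhibitor control ratio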
CHO Tl flux = activity in parental CHO cells lacking KCNQ1; shares compounds with KCNQ1 block; fluorescence ratio (Tl flux) at 10 µM; 1,600 compounds, 21% hits; parental CHO-K1, FluxOR thallium flux fluorescence ratio; stronger effect = lower value; zero means no signal rise above baseline; AID 588366;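 active = mean of duplicate thallium-flux fluorescence ratios in parental host cells more than 5 SD below the buffer control mean, cut at about 0.38 in these data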;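 also: ratio is peak minus minimum fluorescence divided by baseline fluorescence; actives read low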
KCNQ1 APC inh = human KCNQ1 inhibition validated by electrophysiology | shares compounds with KCNQ1 block | KCNQ1-CHO cells, automated patch clamp current | calls only at 10 µM | 490 compounds, 20% hits | AID 624120;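 active = KCNQ1 current drop exceeding 3 SD of negative control wells, seen in both duplicate runs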;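 also: steady state current during a 2 s step from -80 to +40 mV; negative values mean current inhibition and positive values mean potentiation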
KCNQ2 inh = selectivity of KCNQ1 inhibitors: inhibition of rat KCNQ2 channel; shares compounds with KCNQ1 block; inhibition, % at 10 µM; KCNQ2 cells, FluxOR thallium flux fluorescence; 1,600 compounds, 71% hits;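 active = mean percent inhibition of the KCNQ2 thallium signal more than 5 SD above the buffer-only control wells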;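 also: KCNQ2 expressed in CHO cells; 0% = buffer control wells and 100% = XE-991 inhibitor control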
KCNQ1-KCNE1 inh = KCNQ1 inhibitor that also blocks human KCNQ1/KCNE1 channel | shares compounds with KCNQ1 block | AID 652147 | KCNQ1/KCNE1 cells, FluxOR thallium flux fluorescence | 1,600 compounds, 77% hits | inhibition, % at 10 µM;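 active = mean percent inhibition of duplicate wells above the buffer-only control mean plus 3 SD of those controls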;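 also: 0% = buffer only wells and 100% = XE-991 inhibitor control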
Active calls of the source: *; i = inactive; . = no result given; + = active, no number.

SMILES	hERG protect	KCNQ1 block	Cl transport mod	KCNK9 block	KCNK3 inh	KCNQ1 pot	KCNQ1 block val	CHO Tl flux	KCNQ2 inh	KCNQ1-KCNE1 inh	others
COc1ccc(NS(=O)(=O)c2ccc(-c3coc(C)n3)cc2)cc1OC	-13	8*	.	i	i	i	124*	0.52	84%*	36%*	KCNQ1 APC inh=i
COc1cc(OC)c2cc(C(=O)N/N=C/c3ccccc3O)[nH]c2c1	-17	i	.	i	i	i	.	.	.	.
COc1ccc(-c2csc3nc(C)nc(N4CCCCC4)c23)cc1OC	-10	6*	0.38	i	i	i	54*	0.42	100%*	87%*
Cc1ccc(CN(C)CC(=O)Nc2ccc3c(c2)CCC3)cc1	-10	6*	-1.3	i	i	i	83*	0.39	86%*	90%*
O=C(NCc1ccco1)c1cccc(Nc2nc3ccc(Br)cc3[nH]2)c1	-26	8*	0.38	i	i	i	163*	0.33*	128%*	+
CCCCn1c(N)c(N(CC)C(=O)c2cccs2)c(=O)[nH]c1=O	.	.	.	.	i	.	.	.	.	.
Cc1cccc(OCc2nc(C#N)c(N3CC(C)CC(C)C3)o2)c1 (stereo not given)	-11	8*	.	i	-12*	i	103*	0.38*	i	104%*
CCOC(=O)c1cc(-c2ccccc2)sc1NC(=O)C(C)C	-7	i	0.38	i	i	i	.	.	.	.
N#Cc1c(-c2ccc(F)cc2)c(-c2ccc(F)cc2)nn(CCO)c1=O	.	.	.	.	i	.	.	.	.	.
COc1cc(CC2C(=O)OCC2C(=O)c2ccc3c(c2)OCO3)cc(OC)c1OC (stereo not given)	.	.	.	.	i	.	.	.	.	.
Cc1cc(C)n2nc(SC(C)C(=O)Nc3ccccc3F)nc2n1 (stereo not given)	.	.	.	.	i	.	.	.	.	.
COc1cccc(-c2csc(NC3OC(=O)c4c3ccc(OC)c4OC)n2)c1 (stereo not given)	-11	i	0.31	i	i	i	.	.	.	.
COc1cc(C(C)=O)ccc1OCC(=O)NCCCn1nc(C)cc1C	.	.	.	.	i	.	.	.	.	.
CCN1C(=O)CC(N2CCC(c3nc4ccccc4[nH]3)CC2)C1=O (stereo not given)	-19	6*	0.89	i	i	i	32*	0.46	i	73%*
COc1ccc(C(C)(C)C)cc1NC(=O)CCCN1C(=O)NC(C)(C)C1=O	.	.	.	.	i	.	.	.	.	.
Cc1nn(C(C)C(=O)N2CCCC2)c(=O)c2nn(-c3ccccc3)c(C)c12 (stereo not given)	-3	i	.	i	i	i	.	.	.	.
Cc1ccc(S(=O)(=O)NCC(=O)NCC2CCCCC2)cc1C	-5	i	.	i	i	i	.	.	.	.
N#Cc1ccc(NC(=O)Nc2cccc(C#N)c2)cc1	-26	7*	-1.3	i	i	i	49*	0.49	i	i
C=CCn1c(=O)c2ccccc2n2c(SCC(=O)NC)nnc12	-4	i	.	i	i	i	.	.	.	.
Cc1ccc(C(=O)C(C)OC(=O)CN2C(=O)NC3(CCCC3)C2=O)cc1 (stereo not given)	-14	i	.	i	i	i	.	.	.	.
C=CCSc1nsc(NC(=O)Nc2ccc(F)cc2)n1	-11	14*	.	i	i	i	64*	0.51	i	i
COc1cccc(C2C(=O)N(C3CCCCC3)CC(=O)N2Cc2ccc(F)cc2)c1 (stereo not given)	-19	6*	0.89	i	i	i	54*	0.45	93%*	42%*
Cc1cccc(NC(=O)c2cc3n(n2)C(C(F)(F)F)CC(c2ccc4c(c2)OCO4)N3)c1 (stereo not given)	-12	8*	-0.3	i	i	i	126*	0.4	104%*	94%*	KCNQ1 APC inh=i
O=C(Cc1coc2cc(O)ccc12)NNC(=O)c1cccs1	.	.	.	.	i	.	.	.	.	.
CCOC(=O)c1cccc(Nc2nc(-c3cccnc3)nc3ccccc23)c1	-19	7*	-0.34	i	i	i	124*	0.39	122%*	+	KCNQ1 APC inh=i
SMILES	hERG protect	KCNQ1 block	Cl transport mod	KCNK9 block	KCNK3 inh	KCNQ1 pot	KCNQ1 block val	CHO Tl flux	KCNQ2 inh	KCNQ1-KCNE1 inh	others
C=CCN(CC=C)S(=O)(=O)c1ccc(NC(=S)NC(=O)c2ccc(-c3ccccc3)cc2)cc1	-5	i	0.28	i	i	i	.	.	.	.
COc1ccccc1-c1c(C)nn2c(N3CCCCCC3)cc(C)nc12	-16	8*	-1.2	i	i	i	0	0.49	85%*	i
Cc1cccc(N2C(=O)c3cccc4c(N(C)CCO)ccc(c34)C2=O)c1	-17	7*	i	i	i	i	122*	0.25*	i	i
c1ccc(-c2cc3ccccc3[nH]2)cc1	-11	i	.	i	i	i	.	.	.	.
COc1ccc(-c2cc(-c3nnc(COC(=O)c4ccc(O)cc4)o3)c3ccccc3n2)cc1OC	-22	9*	-0.041	i	i	i	104*	0.43	98%*	+	KCNQ1 APC inh=i
Cc1cccc(N2C(=O)c3cccc4c(N)ccc(c34)C2=O)c1	-51	23*	.	i	i	i	+	0.0085*	i	i
Cc1cccc(C)c1-n1nnnc1C1(Nc2ccccc2)CCCCC1	-14	7*	-1.7	-7.7*	i	i	109*	0.36*	109%*	130%*
Cc1cc(C(=O)NN=C(CCC(=O)O)c2cccs2)c(C)o1	.	.	.	.	i	.	.	.	.	.
CCN(CC)c1ccc(O)c(C=Nc2ccc(C)c(C)c2)c1	-9	11*	0.08	i	i	i	150*	0.44	110%*	166%*	KCNQ1 APC inh=i
CN(C)S(=O)(=O)c1ccc(C(=O)Nc2ccccc2F)cc1	-9	i	.	i	i	i	.	.	.	.
O=S(=O)(Nc1nc2ccccc2nc1Cl)c1cccc(C(F)(F)F)c1	-11	7*	.	i	i	i	42*	0.43	63%*	34%*
Cc1nc2ccc(S(=O)(=O)Nc3cc(-c4nc5cccnc5s4)ccc3C)cc2s1	-17	i	-2.4	i	i	i	.	.	.	.
O=C1C2C3C=CC(CC3)C2C(=O)N1c1cccc(Br)c1 (stereo not given)	-2	i	.	i	i	i	.	.	.	.

Compound activity: PubChem, several laboratories
